Screening results deposited in PubChem by several laboratories.
Apaf1 inhib: human Apaf-1 inhibition; reconstituted apoptosome caspase-3 activity, DEVD-Rh110 fluorescence; inhibition, % at 20 µM; 0.71% of 330,000 active; O14727; active = inhibition of at least 40% at 20 µM;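 also: plate controls were DMSO wells for no effect and DEVD-CHO caspase inhibitor wells for full effect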
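System: Apoptosome proteins | Medium: Hepes pH 7.5 with detergent and BSA | Also added: Cytochrome c trigger plus (Z-DEVD)2-Rh110 caspase-3 substrate | Incubation: 30 min compound preincubation, 50 min activation, room temperature | Detection: Rhodamine 110 fluorescence at Ex 480/Em 540 nm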
PREPL inhibitor: inhibits the human prolyl oligopeptidase-like enzyme. Q4J6C6. recombinant PREPL, fluorescence polarization activity-based probe. inhibition, % at 5.96 µM. 0.68% of 320,000 active. AID 2751; in the data active = inhibition above about 43%;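 also: 0% = enzyme with DMSO and 100% = wells lacking enzyme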
Target sequence (Q4J6C6 whole entry, looked up): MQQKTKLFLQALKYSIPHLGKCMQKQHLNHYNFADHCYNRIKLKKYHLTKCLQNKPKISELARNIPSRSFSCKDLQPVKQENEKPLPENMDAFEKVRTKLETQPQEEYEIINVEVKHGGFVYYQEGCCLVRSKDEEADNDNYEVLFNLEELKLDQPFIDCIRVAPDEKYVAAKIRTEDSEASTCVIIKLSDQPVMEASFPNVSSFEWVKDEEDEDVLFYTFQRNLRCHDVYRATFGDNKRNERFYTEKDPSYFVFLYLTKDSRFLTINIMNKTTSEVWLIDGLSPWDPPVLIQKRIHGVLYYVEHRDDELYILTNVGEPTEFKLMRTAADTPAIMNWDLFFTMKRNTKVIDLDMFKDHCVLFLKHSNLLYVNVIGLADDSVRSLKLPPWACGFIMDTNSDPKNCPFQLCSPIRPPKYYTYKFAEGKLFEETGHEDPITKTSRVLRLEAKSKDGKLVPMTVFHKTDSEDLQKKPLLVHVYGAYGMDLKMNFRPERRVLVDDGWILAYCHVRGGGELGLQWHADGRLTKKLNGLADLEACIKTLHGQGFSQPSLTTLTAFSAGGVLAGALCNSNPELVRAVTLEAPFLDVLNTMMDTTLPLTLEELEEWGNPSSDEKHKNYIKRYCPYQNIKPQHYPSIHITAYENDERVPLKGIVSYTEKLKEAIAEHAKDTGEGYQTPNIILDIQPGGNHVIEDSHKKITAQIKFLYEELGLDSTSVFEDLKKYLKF
ZTA counter: blocks Epstein-Barr virus ZTA, an EBNA-1 counter-screen; inhibition, % at 11 µM; 0.15% of 320,000 active; AID 2234; P03206; ZTA-DNA binding, fluorescence polarization; in the data active = inhibition above about 33%
EBNA-1 inhibitor: blocks EBNA-1 binding to DNA | EBNA-1 DNA binding, fluorescence polarization | inhibition, % at 14.8 µM | 0.34% of 300,000 active; in the data active = inhibition above about 28%
UBC13 polyUb: blocks human UBC13 polyubiquitin chain formation | P61088 | TR-FRET | inhibition, % at 20 µM | 0.47% of 330,000 active | AID 485273; in the data active = inhibition above about 45%, passing the limit was not always enough
The depositor's hits bear a star; . = not tested or not shown; + = active, no number. Hits are enriched below; roughly 1.7% of the tested compounds scored in any of these assays.

SMILES	Apaf1 inhib	PREPL inhibitor	ZTA counter	EBNA-1 inhibitor	UBC13 polyUb
COC(=O)CSc1nc(Cc2ccccc2)nc2ccccc12	3	-7	3	9	16
Cn1nc(-c2ccc(Cl)cc2)c2cc(C(=O)NCCCN3CCCC3)sc21	49*	-64	6	9	40
Nc1ccc(O)c2ccccc12	68*	32	-7	2	-39
CCCCCCCCCCCCCCCC[N+](C)(C)CC	87*	32	-11	2	91*
CCOC(=O)[C@@H]1[C@H]2COc3cc(OC)ccc3[C@H]2N2C(=O)N(c3cccc(Cl)c3)C(=O)[C@@]12C	5	-80	5	-5	-14
CN(C)c1cccc(C(=O)OCC(=O)N(C)c2ccccc2)c1	18	3	0	-12	1
Cc1ccccc1Nc1cc2ccccc2c(=O)[nH]1	96*	6	30	8	-53
CCCCN(CC)S(=O)(=O)N1CCC(C(=O)NCCCN2CCOCC2)CC1	-5	5	-7	-4	-9
O=C1NC(=S)S/C1=C\c1coc2ccc(O)cc2c1=O	-7	-3	45*	11	-1
COc1cc(C(=O)NC2CCN(CC(=O)NC3CCCCC3)CC2)cc(OC)c1OC	0	-5	-15	-11	4
CCNC(=O)COc1ccc(S(=O)(=O)Nc2ccccc2)cc1	-7	3	4	6	-3
Cc1ccccc1OCCn1cc(C(=S)N2CCN(C)CC2)c2ccccc21	12	59*	9	6	26
CCOC(=O)c1sc(NC(=O)c2ccc(=O)[nH]c2)nc1C	14	9	-6	-6	4
COCCn1nnnc1C(c1cccs1)N1CCN(c2nc3ccccc3s2)CC1 (stereo not given)	12	50*	-5	-2	5
COc1ccc2[nH]c(C)cc(=O)c2c1	-4	0	10	-6	10
O=C(Nc1ccccc1)O/N=C/c1ccc(F)cc1	13	15	-2	-15	-10
COc1cc2ccccc2cc1C(=O)N1CCCC(C(F)(F)F)C1 (stereo not given)	24	17	8	.	-11
O=C1NC(=O)[C@@H]2C3c4ccccc4C=CN3[C@H](C(=O)c3cccs3)[C@H]12 (stereo not given in full)	47*	14	-2	-7	-8
CCCCc1ccc(NC(=S)Nc2ccc(Nc3ccc(OC)cc3)cc2)cc1	-5	47*	-22	-5	-6
CCCC(=O)NCc1ccc2c(c1)cc(C)n2C	-1	20	1	-13	36
CC(=O)CCc1ccc(OCC(O)CNC2CCCc3ccccc32)cc1 (stereo not given)	65*	-5	5	8	6
COc1cccc(/C=N/Nc2nc(Nc3ccc([N+](=O)[O-])cc3)nc(N3CCCC3)n2)c1O	-2	29	2	-17	-18
C/C(N)=C(/C#N)C(=O)CSc1nnc(COc2cc(C)ccc2C)o1	-16	9	53*	38*	5
COc1ccccc1C1N(c2ccc(Cl)cc2)C(=O)C2CCCN21 (stereo not given)	6	-4	5	0	2
O=C(O)CCC1c2cc3c4cc2OC2Oc5cc6c(cc51)C(CCC(=O)O)c1cc5c7cc1OC(O6)c1cc6cc(c1)Oc1cc(cc(C(=O)O)c1)Oc1cc8cc(c1)C(Oc1cc(c(cc1C5CCC(=O)O)C3CCC(=O)O)OC(O4)c1cc(cc(c1)Oc1cc(cc(C(=O)O)c1)O8)Oc1cc(cc(C(=O)O)c1)Oc1cc(cc2c1)Oc1cc(cc(C(=O)O)c1)O6)O7 (stereo not given)	99*	-74	106*	102*	122*
SMILES	Apaf1 inhib	PREPL inhibitor	ZTA counter	EBNA-1 inhibitor	UBC13 polyUb
CC(=O)[C@H]1[C@@H]2C(=O)N(c3cccc(Cl)c3)C(=O)[C@@H]2[C@H]2c3ccccc3C=CN21	73*	13	0	-10	-23
O=C(OC[C@H]1O[C@@H](OC(=O)c2cc(O)c(O)c(OC(=O)c3cc(O)c(O)c(O)c3)c2)[C@H](OC(=O)c2cc(O)c(O)c(OC(=O)c3cc(O)c(O)c(O)c3)c2)[C@@H](OC(=O)c2cc(O)c(O)c(OC(=O)c3cc(O)c(O)c(O)c3)c2)[C@@H]1OC(=O)c1cc(O)c(O)c(OC(=O)c2cc(O)c(O)c(O)c2)c1)c1cc(O)c(O)c(OC(=O)c2cc(O)c(O)c(O)c2)c1	.	104*	87*	86*	.
O=[N+]([O-])c1cccc(N=NN(CCO)c2cccc([N+](=O)[O-])c2)c1	12	52*	-2	-17	5
CN(C(=O)c1cnc(N2CCN(c3ncccn3)CC2)c2ccccc12)c1ccc(Cl)cc1	39	-75	-6	-9	9
CN(C)S(=O)(=O)c1ccc(Cl)c(NC(=O)COC(=O)CNC(=O)c2ccco2)c1	8	13	1	-18	-4
Cc1ccc(O)c(CNc2ccccn2)c1	11	-8	-25	5	4
CCSCCC(NC1=CC(=O)CC(C)(C)C1)C(=O)O (stereo not given)	49*	-3	-1	2	-5
O=[N+]([O-])c1ccc(Nc2nc(N/N=C/c3cccc(F)c3)nc(N3CCCC3)n2)cc1	-3	47*	-2	15	-24
CCN(CC)c1ccc(C=Nc2ccc(C)cc2)c(O)c1	5	6	-3	9	3
C#CCOCCOCCOCCNc1nc(N2CCN(C(=O)Cn3cc(CCCN=C(N)N)nn3)CC2)nc(N2CCN(C(=O)[C@H]([C@@H](C)CC)n3cc(CCC(=O)O)nn3)CC2)n1	8	12	0	-11	10
Nc1ccc(N2CCCCC2)c2nonc12	97*	12	57*	-14	-93
Cc1ccc(NC(=O)c2ccc(CN3CCc4ccccc4C3)cc2)cc1	48*	-1	3	-7	1
CN1CCN(C2=C(Cl)C(=O)C(c3cnc(N4CCCCC4)s3)=C(Cl)C2=O)CC1	84*	50*	6	-15	-18
CC1CCN(C(=O)CNC(=O)Cc2ccccc2)CC1	-8	3	11	9	4
CC(C)(C)OC(=O)N1CCC(c2c(C(=O)O)cnn2-c2ccc(Cl)cc2)CC1	2	3	-16	-2	3
COC(=O)CCC(=O)OC1(C)C(=O)C=C2C=C(C3CC3)N(c3ccccc3)C=C2C1=O (stereo not given)	9	47*	9	2	-35
C#CCOCCOCCOCCNc1nc(N2CCN(C(=O)C([C@@H](C)CC)n3cc(C(N)COC(=O)C(F)(F)F)nn3)CC2)nc(N2CCN(C(=O)[C@H](CCCCN)n3cc(C(N)[C@H](C)CC)nn3)CC2)n1 (stereo not given in full)	22	16	8	2	114*
Cc1c2ccccc2nc2ccccc12	18	-3	14	-2	0
COc1ccc(CC(=O)NNc2ncnc3c2cnn3-c2ccc(C)cc2)cc1	7	-10	3	97*	-9
CCOC(=O)CNC(=O)/C=C/c1ccc2c(c1)OCO2	-2	0	7	4	3
Cc1ccc(S(=O)(=O)N2CCN(C(=O)CSC3CCCC3)CC2)c(C)c1	22	16	-29	0	3
CCOC(=O)[C@H]1[C@H]2COc3ccc(C)cc3[C@@H]2N2C(=O)CN(CC3CCCO3)C(=O)[C@@]12C (stereo not given in full)	-2	9	-22	.	4
